Source: ChEMBL document CHEMBL1153517, “Synthesis and biological evaluation of imidazole thioacetanilides as novel non-nucleoside HIV-1 reverse transcriptase inhibitors” (Bioorg Med Chem, 2009)

Key:
[1] = test system: Human immunodeficiency virus 1; assay: Antiviral activity against […] HIV1 bearing reverse transcriptase K103/Y181C mutation by MTT assay; type: functional, organism-based
[2] = test system: Human immunodeficiency virus 1; assay: Antiviral activity against wild type HIV1 by MTT assay; type: functional, organism-based
[3] = Cytotoxicity against human MT4 cells by MTT assay; type: cell-based
In short: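 Mock-infected MT-4 cells (6 × 10⁵ cells/mL) are run in parallel triplicate wells with serial fivefold compound dilutions and culture medium in place of virus. After 5 days, MTT formazan is read at OD540, using the median OD of three wells. CC₅₀ is the concentration that cuts absorbance of the mock-infected control by 50%.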

[4] = Selectivity index, ratio of CC50 for human MT4 cells to EC50 for HIV2 ROD; type: toxicity, cell-based; conditions: for selectivity ratio: MT4 cells, read-out: Ratio CC50/EC50; for Ratio CC50/EC50: mt4
In short: (§1)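 Ratio of CC₅₀ to EC₅₀. Both come from a 5-day MTT assay in MT-4 cells, using parallel mock-infected wells and wells infected with the named virus strain (100–300 CCID₅₀), with serial fivefold compound dilutions in triplicate.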

[5] = test system: Human immunodeficiency virus 2; assay: Antiviral activity against HIV2 ROD infected in human MT4 cells assessed as virus-induced cytopathic effect by MTT assay; type: functional, organism-based; conditions: Human immunodeficiency virus 2, ISOLATE ROD
In short: (§2)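 MT-4 cells (exponentially growing, resuspended at 6 × 10⁵ cells/mL) are infected with HIV-1 IIIB or HIV-2 ROD stock at 100–300 CCID₅₀. Serial fivefold compound dilutions are added at the start, in triplicate wells. After 5 days, viability is read by MTT reduction at OD540, using the median OD of three wells. EC₅₀ is the concentration giving 50% protection from the viral cytopathic effect.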

[6] = test system: Human immunodeficiency virus 1; assay: Antiviral activity against HIV1 3B infected in human MT4 cells assessed as virus-induced cytopathic effect by MTT assay; type: functional, organism-based; conditions: Human immunodeficiency virus 1, 3B; in short: as §2
[7] = Selectivity index, ratio of CC50 for human MT4 cells to EC50 for HIV1 3B; type: toxicity, cell-based; conditions: for selectivity ratio: MT4 cells, read-out: Ratio CC50/EC50; for Ratio CC50/EC50: mt4; in short: as §1

Question: What does the source list for Cc1ccc(NC(=O)CSc2nnc(C)n2-c2ccccc2)c(Br)c1?
Answer: EC50 [1]: 1.3 µM; EC50 [2]: 0.1 µM

Question: Which IC50 [2] does the source give for Cc1cc(C)c(-n2nnnc2SCC(=O)Nc2ccccc2Cl)c(C)c1 here?
Answer: 0.005 µM

Question: What does the source list for Cc1ccccc1NC(=O)CSc1nccn1-c1ccc(Cl)cc1?
Answer: CC50 [3]: 160 µM; selectivity ratio [4]: < 1; EC50 [5]: > 160 µM; EC50 [6]: 35.4 µM; selectivity ratio [7]: 5

Question: Which CC50 [3] does the source give for O=C(CSc1nccn1-c1ccc(Cl)cc1)Nc1ccccc1Cl here?
Answer: > 330 µM

Question: And the “Ratio CC50/EC50” value [4]?
Answer: Not Active

Question: And the EC50 [5]?
Answer: > 330 µM

Question: What about the EC50 [6] of the same molecule?
Answer: ≥ 11.7 µM

Question: And the “Ratio CC50/EC50” value [7]?
Answer: Not Active

Question: With Cc1ccccc1NC(=O)CSc1nccn1-c1cccc2ccccc12 as the molecule, how does the CC50 [3] read?
Answer: 34.6 µM

Question: What about the selectivity ratio [4] of the same molecule?
Answer: < 1

Question: What about the EC50 [5] of the same molecule?
Answer: > 34.6 µM

Question: What about the EC50 [6] of the same molecule?
Answer: 2.46 µM

Question: What about the selectivity ratio [7] of the same molecule?
Answer: 14

Question: With O=C(CSc1nccn1-c1cccc2ccccc12)Nc1ccccc1F as the molecule, how does the CC50 [3] read?
Answer: 34.7 µM

Question: What about the selectivity ratio [4] of the same molecule?
Answer: < 1

Question: What about the EC50 [5] of the same molecule?
Answer: > 34.7 µM

Question: And the EC50 [6]?
Answer: 1.78 µM

Question: What about the selectivity ratio [7] of the same molecule?
Answer: 20

Question: Which CC50 [3] does the source give for Cc1ccc(NC(=O)CSc2nccn2-c2cccc3ccccc23)c(Br)c1 here?
Answer: 29.4 µM

Question: And the selectivity ratio [4]?
Answer: < 1

Question: And the EC50 [5]?
Answer: > 29.4 µM

Question: What about the EC50 [6] of the same molecule?
Answer: 0.73 µM

Question: And the selectivity ratio [7]?
Answer: 40

Question: With COc1ccc(-n2ccnc2SCC(=O)Nc2ccccc2C)cc1 as the molecule, how does the CC50 [3] read?
Answer: > 354 µM

Question: And the “Ratio CC50/EC50” value [4]?
Answer: Not Active

Question: What about the EC50 [5] of the same molecule?
Answer: > 354 µM

Question: What about the EC50 [6] of the same molecule?
Answer: 155 µM

Question: And the selectivity ratio [7]?
Answer: > 2

Question: Which CC50 [3] does the source give for O=C(CSc1nccn1-c1ccc(Cl)cc1)Nc1ccccc1Br here?
Answer: > 300 µM

Question: And the “Ratio CC50/EC50” value [4]?
Answer: Not Active

Question: What about the EC50 [5] of the same molecule?
Answer: > 296 µM

Question: What about the EC50 [6] of the same molecule?
Answer: 15.8 µM

Question: And the selectivity ratio [7]?
Answer: > 19

Question: Which CC50 [3] does the source give for Cc1ccc(-n2ccnc2SCC(=O)Nc2ccccc2C)cc1 here?
Answer: 147 µM

Question: And the selectivity ratio [4]?
Answer: < 1

Question: And the EC50 [5]?
Answer: > 147 µM

Question: What about the EC50 [6] of the same molecule?
Answer: 30.9 µM

Question: What about the selectivity ratio [7] of the same molecule?
Answer: 5

Question: Which CC50 [3] does the source give for O=C(CSc1nccn1-c1ccc(Cl)cc1)Nc1ccccc1[N+](=O)[O-] here?
Answer: > 321 µM

Question: What about the “Ratio CC50/EC50” value [4] of the same molecule?
Answer: Not Active

Question: What about the EC50 [5] of the same molecule?
Answer: > 321 µM

Question: What about the EC50 [6] of the same molecule?
Answer: 4.86 µM

Question: And the selectivity ratio [7]?
Answer: > 66

Question: What does the source list for COc1ccc(-n2ccnc2SCC(=O)Nc2ccccc2[N+](=O)[O-])cc1?
Answer: CC50 [3]: 161 µM; selectivity ratio [4]: < 1; EC50 [5]: > 161 µM; EC50 [6]: 17.9 µM; selectivity ratio [7]: > 9

Question: Which CC50 [3] does the source give for Cc1ccc(-n2ccnc2SCC(=O)Nc2ccc(C)cc2Br)cc1 here?
Answer: 80.8 µM

Question: What about the selectivity ratio [4] of the same molecule?
Answer: < 1

Question: And the EC50 [5]?
Answer: > 80.8 µM

Question: What about the EC50 [6] of the same molecule?
Answer: > 80.8 µM

Question: And the selectivity ratio [7]?
Answer: 66

Question: With Cc1ccc(-n2ccnc2SCC(=O)Nc2ccccc2F)cc1 as the molecule, how does the CC50 [3] read?
Answer: 37.9 µM

Question: And the selectivity ratio [4]?
Answer: < 1

Question: And the EC50 [5]?
Answer: > 37.9 µM

Question: And the EC50 [6]?
Answer: > 37.9 µM

Question: And the selectivity ratio [7]?
Answer: < 1

Question: For Cc1ccc(-n2ccnc2SCC(=O)Nc2ccccc2Cl)cc1, which CC50 [3] is on record?
Answer: 33.7 µM

Question: And the selectivity ratio [4]?
Answer: < 1

Question: What about the EC50 [5] of the same molecule?
Answer: > 33.7 µM

Question: What about the EC50 [6] of the same molecule?
Answer: 4.97 µM

Question: And the selectivity ratio [7]?
Answer: 7

Question: With O=C(CSc1nccn1-c1cccc2ccccc12)Nc1ccccc1Cl as the molecule, how does the CC50 [3] read?
Answer: 35.2 µM

Question: And the selectivity ratio [4]?
Answer: < 1

Question: And the EC50 [5]?
Answer: > 35.2 µM

Question: What about the EC50 [6] of the same molecule?
Answer: 0.2 µM

Question: And the selectivity ratio [7]?
Answer: 170

Question: With O=C(CSc1nccn1-c1cccc2ccccc12)Nc1ccccc1[N+](=O)[O-] as the molecule, how does the CC50 [3] read?
Answer: 28.8 µM

Question: And the selectivity ratio [4]?
Answer: < 1

Question: And the EC50 [5]?
Answer: > 28.8 µM

Question: And the EC50 [6]?
Answer: 0.18 µM

Question: And the selectivity ratio [7]?
Answer: 162

Question: Which CC50 [3] does the source give for COc1ccc(-n2ccnc2SCC(=O)Nc2ccccc2F)cc1 here?
Answer: ≥ 42 µM

Question: And the “Ratio CC50/EC50” value [4]?
Answer: Not Active

Question: And the EC50 [5]?
Answer: > 42 µM

Question: And the EC50 [6]?
Answer: > 42 µM

Question: And the “Ratio CC50/EC50” value [7]?
Answer: Not Active

Question: For COc1ccc(-n2ccnc2SCC(=O)Nc2ccccc2Br)cc1, which CC50 [3] is on record?
Answer: > 299 µM

Question: And the “Ratio CC50/EC50” value [4]?
Answer: Not Active

Question: And the EC50 [5]?
Answer: > 299 µM

Question: And the EC50 [6]?
Answer: ≥ 18.4 µM

Question: For Cc1ccc(-n2ccnc2SCC(=O)Nc2ccccc2Br)cc1, which CC50 [3] is on record?
Answer: 39.3 µM

Question: And the selectivity ratio [4]?
Answer: < 1

Question: What about the EC50 [5] of the same molecule?
Answer: > 39.3 µM

Question: What about the EC50 [6] of the same molecule?
Answer: 5.15 µM

Question: What about the selectivity ratio [7] of the same molecule?
Answer: 8

Question: What does the source list for Cc1ccc(-n2ccnc2SCC(=O)Nc2ccccc2[N+](=O)[O-])cc1?
Answer: CC50 [3]: 131 µM; selectivity ratio [4]: < 1; EC50 [5]: > 131 µM; EC50 [6]: 1.03 µM; selectivity ratio [7]: 126

Question: With O=C(CSc1nccn1-c1ccc(Cl)cc1)Nc1ccccc1F as the molecule, how does the CC50 [3] read?
Answer: > 345 µM

Question: And the “Ratio CC50/EC50” value [4]?
Answer: Not Active

Question: What about the EC50 [5] of the same molecule?
Answer: > 345 µM

Question: And the EC50 [6]?
Answer: 43.8 µM

Question: What about the selectivity ratio [7] of the same molecule?
Answer: > 8

Question: What does the source list for Cc1ccc(NC(=O)CSc2nccn2-c2ccc(Cl)cc2)c(Br)c1?
Answer: CC50 [3]: 221 µM; selectivity ratio [4]: < 1; EC50 [5]: > 204 µM; EC50 [6]: ≥ 55.2 µM; selectivity ratio [7]: 64

Question: Which CC50 [3] does the source give for O=C(CSc1nccn1-c1cccc2ccccc12)Nc1ccccc1Br here?
Answer: 30.5 µM

Question: What about the selectivity ratio [4] of the same molecule?
Answer: < 1

Question: And the EC50 [5]?
Answer: > 30.5 µM

Question: And the EC50 [6]?
Answer: 0.64 µM

Question: What about the selectivity ratio [7] of the same molecule?
Answer: 48

Question: What does the source list for COc1ccc(-n2ccnc2SCC(=O)Nc2ccccc2Cl)cc1?
Answer: CC50 [3]: > 334 µM; Ratio CC50/EC50 [4]: Not Active; EC50 [5]: > 334 µM; EC50 [6]: 32.3 µM; selectivity ratio [7]: > 10

Question: For COc1ccc(-n2ccnc2SCC(=O)Nc2ccc(C)cc2Br)cc1, which CC50 [3] is on record?
Answer: 25.8 µM

Question: And the selectivity ratio [4]?
Answer: < 1

Question: And the EC50 [5]?
Answer: > 25.8 µM

Question: What about the EC50 [6] of the same molecule?
Answer: > 25.8 µM

Question: What about the selectivity ratio [7] of the same molecule?
Answer: < 1

Question: Which results are given for CC(C)Nc1cccnc1N1CCN(C(=O)c2cc3cc(NS(C)(=O)=O)ccc3[nH]2)CC1 [DELAVIRDINE]?
Answer: CC50 [3]: > 3.83 µM; selectivity ratio [7]: > 12

Question: For O=C1Nc2ccc(Cl)cc2[C@@](C#CC2CC2)(C(F)(F)F)O1 [EFAVIRENZ], which CC50 [3] is on record?
Answer: > 6.34 µM

Question: And the selectivity ratio [7]?
Answer: > 1430

Question: For Cc1ccnc2c1NC(=O)c1cccnc1N2C1CC1 [NEVIRAPINE], which CC50 [3] is on record?
Answer: > 15 µM

Question: What does the source list for Cc1cn([C@H]2C[C@H](N=[N+]=[N-])[C@@H](CO)O2)c(=O)[nH]c1=O [ZIDOVUDINE]?
Answer: CC50 [3]: > 93.5 µM; selectivity ratio [7]: > 6190
